Test [1] has as its target T1, PYK2 (Homo sapiens, UniProt Q14289). As to the kind of experiment: Kinase selectivity profiling, HTRF kinEASE-TK. It counts as biochemical. Summed up:
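HTRF KinEASE-TK format; enzyme level, reaction time and ATP level were optimised beforehand. Test compound in kinase buffer, at half-log serial dilutions from 100 µM top (final), was mixed with TK substrate-biotin and kinase. ATP was added to start the reaction, which ran at room temperature. Eu3+-cryptate TK antibody and streptavidin-XL665 (0.125 μM final) were added; TR-FRET was read after 1 h. Triplicates; IC50 from sigmoid dose-response fit.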

Test [2] has as its target T1, PYK2. The note with it: read-out: Reported IC50 PYK2; cited from earlier work.
Test [3] addresses PDGFRβ (Homo sapiens, UniProt P09619). The test is described as follows: Kinase selectivity profiling, HTRF kinEASE-TK. In kind it is biochemical. The note with it: relative to FAK.
The target in test [4] is IGF-1R (Homo sapiens, UniProt P08069). The test is described as follows: Kinase selectivity profiling, HTRF kinEASE-TK. In kind it is biochemical. The note with it: relative to FAK.
Test [5] has as its target Truncated human FAK(PTK2) (Homo sapiens, UniProt Q05397). The test is described as follows: In vitro FAK inhibition, HTRF kinEASE-TK kinase assay. It counts as biochemical.
The target of test [6] is EGFR (Homo sapiens, UniProt P00533). As to the kind of experiment: biochemical. It counts as biochemical.

Molecules are shown by their SMILES. Like-named read-outs stand apart in the source and are kept apart here.

T1 sequence (Q14289 whole entry, species assumed): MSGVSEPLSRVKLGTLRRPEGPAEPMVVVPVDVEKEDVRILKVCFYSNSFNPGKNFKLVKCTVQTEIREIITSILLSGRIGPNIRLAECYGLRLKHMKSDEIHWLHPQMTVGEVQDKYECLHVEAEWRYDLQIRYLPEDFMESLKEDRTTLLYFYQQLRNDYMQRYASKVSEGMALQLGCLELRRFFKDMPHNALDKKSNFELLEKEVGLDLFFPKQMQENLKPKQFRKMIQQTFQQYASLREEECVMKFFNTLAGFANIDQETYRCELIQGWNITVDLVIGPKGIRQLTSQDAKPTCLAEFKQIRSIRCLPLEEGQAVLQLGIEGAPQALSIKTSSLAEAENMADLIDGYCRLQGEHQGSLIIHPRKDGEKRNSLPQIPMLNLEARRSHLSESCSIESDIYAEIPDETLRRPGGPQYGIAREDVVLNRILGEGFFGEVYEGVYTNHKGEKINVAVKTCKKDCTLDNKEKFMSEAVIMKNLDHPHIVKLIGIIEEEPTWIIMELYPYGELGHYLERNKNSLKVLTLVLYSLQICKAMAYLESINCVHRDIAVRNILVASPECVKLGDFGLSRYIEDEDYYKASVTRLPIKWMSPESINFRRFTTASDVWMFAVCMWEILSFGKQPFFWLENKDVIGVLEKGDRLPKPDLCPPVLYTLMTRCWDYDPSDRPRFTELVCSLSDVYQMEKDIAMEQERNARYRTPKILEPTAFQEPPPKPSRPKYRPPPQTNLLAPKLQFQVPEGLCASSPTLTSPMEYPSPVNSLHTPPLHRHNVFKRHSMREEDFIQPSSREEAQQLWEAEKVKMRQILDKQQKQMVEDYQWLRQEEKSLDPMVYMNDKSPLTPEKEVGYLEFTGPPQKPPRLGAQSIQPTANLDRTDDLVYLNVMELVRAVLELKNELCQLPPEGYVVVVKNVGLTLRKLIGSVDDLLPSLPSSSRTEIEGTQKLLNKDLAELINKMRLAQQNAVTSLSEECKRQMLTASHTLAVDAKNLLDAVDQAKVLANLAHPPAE
EGFR, sequence (P00533 25-1210, species assumed): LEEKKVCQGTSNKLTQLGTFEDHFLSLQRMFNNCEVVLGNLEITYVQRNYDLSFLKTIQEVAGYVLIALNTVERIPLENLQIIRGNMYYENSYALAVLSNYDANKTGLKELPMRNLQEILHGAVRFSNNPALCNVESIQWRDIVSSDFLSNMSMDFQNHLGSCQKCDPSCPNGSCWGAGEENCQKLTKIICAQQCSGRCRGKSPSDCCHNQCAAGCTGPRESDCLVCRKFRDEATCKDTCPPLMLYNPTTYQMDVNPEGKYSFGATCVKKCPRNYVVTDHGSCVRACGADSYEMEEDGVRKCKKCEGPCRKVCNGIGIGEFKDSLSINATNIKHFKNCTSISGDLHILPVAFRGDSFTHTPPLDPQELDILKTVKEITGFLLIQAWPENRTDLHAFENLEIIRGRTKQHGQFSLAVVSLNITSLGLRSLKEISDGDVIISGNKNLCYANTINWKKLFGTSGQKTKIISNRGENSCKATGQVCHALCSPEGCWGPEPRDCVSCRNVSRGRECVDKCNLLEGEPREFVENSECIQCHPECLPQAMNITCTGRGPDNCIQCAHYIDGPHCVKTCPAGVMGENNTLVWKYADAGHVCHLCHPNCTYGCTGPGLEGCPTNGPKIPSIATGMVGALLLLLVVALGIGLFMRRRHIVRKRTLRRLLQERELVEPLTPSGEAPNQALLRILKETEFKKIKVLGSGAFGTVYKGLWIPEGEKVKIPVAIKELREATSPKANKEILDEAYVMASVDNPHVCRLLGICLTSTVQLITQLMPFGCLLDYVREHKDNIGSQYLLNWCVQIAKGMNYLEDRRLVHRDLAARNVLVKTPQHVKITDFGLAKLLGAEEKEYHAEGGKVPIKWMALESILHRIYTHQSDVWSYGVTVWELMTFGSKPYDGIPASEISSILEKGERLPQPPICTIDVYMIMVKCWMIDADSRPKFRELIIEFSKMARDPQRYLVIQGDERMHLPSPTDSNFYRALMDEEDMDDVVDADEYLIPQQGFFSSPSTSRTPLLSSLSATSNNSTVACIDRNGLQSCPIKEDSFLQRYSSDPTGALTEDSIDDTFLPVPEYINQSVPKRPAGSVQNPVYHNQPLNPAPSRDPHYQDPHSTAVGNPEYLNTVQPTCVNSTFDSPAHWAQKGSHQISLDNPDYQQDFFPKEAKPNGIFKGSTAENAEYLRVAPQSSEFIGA
Truncated human FAK(PTK2), sequence (Q05397 376-1052): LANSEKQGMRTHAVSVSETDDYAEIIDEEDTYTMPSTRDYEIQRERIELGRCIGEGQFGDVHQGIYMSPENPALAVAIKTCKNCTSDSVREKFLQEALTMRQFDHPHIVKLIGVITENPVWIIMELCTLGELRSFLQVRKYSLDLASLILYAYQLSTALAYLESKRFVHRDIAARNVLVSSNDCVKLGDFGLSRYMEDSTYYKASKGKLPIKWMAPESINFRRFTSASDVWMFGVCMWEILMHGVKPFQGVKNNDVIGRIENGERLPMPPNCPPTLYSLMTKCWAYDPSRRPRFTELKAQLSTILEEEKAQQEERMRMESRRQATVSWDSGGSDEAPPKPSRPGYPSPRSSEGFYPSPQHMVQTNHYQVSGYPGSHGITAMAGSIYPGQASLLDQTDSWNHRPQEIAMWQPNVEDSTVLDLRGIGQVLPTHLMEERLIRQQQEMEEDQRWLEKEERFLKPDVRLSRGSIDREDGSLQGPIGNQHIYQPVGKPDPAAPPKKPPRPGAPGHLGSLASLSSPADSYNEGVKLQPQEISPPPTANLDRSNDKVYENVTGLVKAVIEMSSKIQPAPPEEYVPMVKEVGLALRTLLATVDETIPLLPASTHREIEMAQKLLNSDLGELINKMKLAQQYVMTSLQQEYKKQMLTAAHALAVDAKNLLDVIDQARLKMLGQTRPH
IGF-1R, sequence (P08069 31-1367, species assumed): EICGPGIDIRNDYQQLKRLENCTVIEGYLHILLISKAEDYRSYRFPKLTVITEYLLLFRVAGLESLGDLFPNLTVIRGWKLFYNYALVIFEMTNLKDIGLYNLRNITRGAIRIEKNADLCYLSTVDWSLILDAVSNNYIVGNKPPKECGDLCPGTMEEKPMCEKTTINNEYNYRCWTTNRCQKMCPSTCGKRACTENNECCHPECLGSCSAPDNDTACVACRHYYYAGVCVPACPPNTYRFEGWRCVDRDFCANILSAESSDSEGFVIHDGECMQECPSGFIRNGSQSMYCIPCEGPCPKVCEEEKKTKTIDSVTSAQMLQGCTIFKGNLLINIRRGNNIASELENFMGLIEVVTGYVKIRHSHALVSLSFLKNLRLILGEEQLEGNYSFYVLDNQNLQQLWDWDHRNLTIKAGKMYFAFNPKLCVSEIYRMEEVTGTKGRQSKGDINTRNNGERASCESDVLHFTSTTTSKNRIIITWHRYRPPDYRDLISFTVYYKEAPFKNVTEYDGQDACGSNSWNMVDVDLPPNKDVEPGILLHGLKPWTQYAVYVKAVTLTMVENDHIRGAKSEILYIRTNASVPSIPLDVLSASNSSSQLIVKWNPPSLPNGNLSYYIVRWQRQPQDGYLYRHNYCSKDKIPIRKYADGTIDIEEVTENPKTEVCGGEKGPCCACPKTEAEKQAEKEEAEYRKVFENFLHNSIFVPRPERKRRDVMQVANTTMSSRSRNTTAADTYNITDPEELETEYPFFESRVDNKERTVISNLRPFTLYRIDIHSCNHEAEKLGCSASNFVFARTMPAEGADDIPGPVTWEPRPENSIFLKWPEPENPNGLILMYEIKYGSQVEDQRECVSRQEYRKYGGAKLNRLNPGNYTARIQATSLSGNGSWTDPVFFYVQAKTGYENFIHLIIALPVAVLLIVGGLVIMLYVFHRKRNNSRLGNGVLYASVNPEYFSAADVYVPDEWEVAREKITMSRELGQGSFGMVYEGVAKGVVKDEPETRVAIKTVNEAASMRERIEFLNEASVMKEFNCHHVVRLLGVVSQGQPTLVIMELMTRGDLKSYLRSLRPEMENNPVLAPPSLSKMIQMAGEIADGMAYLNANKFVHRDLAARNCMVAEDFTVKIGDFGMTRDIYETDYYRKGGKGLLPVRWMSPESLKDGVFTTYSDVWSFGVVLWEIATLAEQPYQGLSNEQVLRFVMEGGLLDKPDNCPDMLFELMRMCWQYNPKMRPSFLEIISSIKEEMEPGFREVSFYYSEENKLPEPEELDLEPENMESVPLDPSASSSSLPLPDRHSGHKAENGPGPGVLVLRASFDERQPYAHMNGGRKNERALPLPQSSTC

With `CNC(=O)c1ccccc1Nc1nc(Nc2ccc(N3CCOCC3)cc2OC)ncc1Cl` [NVP-TAE226, reference compound], the IC50 in test [1] (read-out: IC50 ± SD PYK2, mean of three determinations) is 5.7 ± 1.4 nM; in test [2] it was 3.5 ± 2.1 nM.
As to `COc1ccc(Nc2nc(Nc3ccc(OCCOCCF)cc3)ncc2Br)cc1` [[^19F]2, 5-Bromo-N^2-(4-(2-(2-fluoroethoxy)ethoxy)phenyl)-N^4-(4-methoxyphenyl)pyrimidine-2,4-diamine], the “selectivity against PDGFRβ” value in test [3] is given as “more than 200 folds”. The “selectivity against IGF-1R” value in test [4] is on record as “more than 200 folds”. In addition, the IC50 came to 3560 ± 626 nM in test [1], 57.1 ± 8.3 nM in test [5] and 4310 ± 562 nM in test [6]. The “selectivity against PYK2” value in test [1] (relative to FAK) is listed as 62.4 folds. For the same compound, the “selectivity against EGFR” value in test [6] (relative to FAK) is 75.5 folds.
Consider `COc1ccc(Nc2nc(Nc3ccc(OCCOCCOCCF)cc3)ncc2Br)cc1` [[^19F]3, 5-Bromo-N^2-(4-(2-(2-(2-fluoroethoxy)ethoxy)ethoxy)phenyl)-N^4-(4-methoxyphenyl)pyrimidine-2,4-diamine], for which the IC50 in test [5] was 1110 ± 60.9 nM.

Values taken from article PMC9078890 (RSC Advances, 2018).
